# Key:
# Hexokinase-4 [1] = biological target: T1, Hexokinase-4 (Homo sapiens, UniProt P35557); assay: Induction of human pancreatic glucokinase activity at 5 mM glucose concentration
# T1 sequence (P35557 whole entry): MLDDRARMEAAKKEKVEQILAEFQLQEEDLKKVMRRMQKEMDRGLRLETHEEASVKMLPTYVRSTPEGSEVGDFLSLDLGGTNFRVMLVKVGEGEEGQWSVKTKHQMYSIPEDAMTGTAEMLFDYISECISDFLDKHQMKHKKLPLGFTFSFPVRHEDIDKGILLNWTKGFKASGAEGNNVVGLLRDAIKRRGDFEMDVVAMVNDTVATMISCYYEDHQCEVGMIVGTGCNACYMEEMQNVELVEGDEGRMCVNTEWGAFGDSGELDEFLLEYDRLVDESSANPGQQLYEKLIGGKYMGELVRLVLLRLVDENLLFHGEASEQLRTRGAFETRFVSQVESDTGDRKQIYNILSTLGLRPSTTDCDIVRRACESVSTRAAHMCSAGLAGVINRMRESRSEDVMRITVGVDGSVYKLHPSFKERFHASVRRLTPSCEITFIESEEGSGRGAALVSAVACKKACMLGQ
# How it was run: (§1)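 Enzymatic assay with purified recombinant human pancreatic or liver glucokinase, read as fold increase in activity at 5.0 mM glucose. EC50 is the mean of at least duplicate runs. For the pancreatic enzyme, glucose S0.5 and Vmax were also determined.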
# Mus musculus [2] = assay: Increase in oral glucose tolerance in C57BL/J mouse assessed as reduction in glucose area under curve at 300 mg/kg by OGTT; assay type: functional; set-up: scale not given: the % may be the effect or the level left
# [3] = Bioavailability in mouse; assay type: ADME, organism-based; settings: in vivo
# How it was run: (§2)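 Pharmacokinetics in mice and dogs after a single intravenous dose and a single oral dose. Clearance, volume of distribution, elimination half-life and oral bioavailability (F) were derived.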
# [4] = Bioavailability in dog; assay type: ADME, organism-based, Canis lupus familiaris; settings: in vivo; how it was run: as §2
# [5] = Elimination half life in mouse; assay type: ADME, organism-based; settings: in vivo, read-out: beta t1/2 (converted); how it was run: as §2
# [6] = Elimination half life in dog; assay type: ADME, organism-based, Canis lupus familiaris; settings: in vivo, read-out: beta t1/2 (converted); how it was run: as §2
# [7] = Volume of distribution in mouse; assay type: ADME, organism-based; settings: in vivo; how it was run: as §2
# [8] = Volume of distribution in dog; assay type: ADME, organism-based, Canis lupus familiaris; settings: in vivo; how it was run: as §2
# [9] = Clearance in dog; assay type: ADME, organism-based, Canis lupus familiaris; settings: in vivo; how it was run: as §2
# [10] = Clearance in mouse; assay type: ADME, organism-based; settings: in vivo; how it was run: as §2
# Cytochrome P450 3A4 = Cytochrome P450 3A4 (Homo sapiens, UniProt P08684); assay: Inhibition of CYP3A4 (unknown origin) at 25 to 50 uM; assay type: ADME
# Cytochrome P450 2D6 = Cytochrome P450 2D6 (Homo sapiens, UniProt P10635); assay: Inhibition of CYP2D6 (unknown origin) at 25 to 50 uM; assay type: ADME
# Cytochrome P450 2C19 = Cytochrome P450 2C19 (Homo sapiens, UniProt P33261); assay: Inhibition of CYP2C19 (unknown origin) at 25 to 50 uM; assay type: ADME
# Cytochrome P450 2C9 = Cytochrome P450 2C9 (Homo sapiens, UniProt P11712); assay: Inhibition of CYP2C9 (unknown origin) at 25 to 50 uM; assay type: ADME
# Cytochrome P450 1A2 = biological target: T2, Cytochrome P450 1A2 (Homo sapiens, UniProt P05177); assay: Inhibition of CYP1A2 (unknown origin) at 25 to 50 uM; assay type: ADME
# T2 sequence (P05177 whole entry): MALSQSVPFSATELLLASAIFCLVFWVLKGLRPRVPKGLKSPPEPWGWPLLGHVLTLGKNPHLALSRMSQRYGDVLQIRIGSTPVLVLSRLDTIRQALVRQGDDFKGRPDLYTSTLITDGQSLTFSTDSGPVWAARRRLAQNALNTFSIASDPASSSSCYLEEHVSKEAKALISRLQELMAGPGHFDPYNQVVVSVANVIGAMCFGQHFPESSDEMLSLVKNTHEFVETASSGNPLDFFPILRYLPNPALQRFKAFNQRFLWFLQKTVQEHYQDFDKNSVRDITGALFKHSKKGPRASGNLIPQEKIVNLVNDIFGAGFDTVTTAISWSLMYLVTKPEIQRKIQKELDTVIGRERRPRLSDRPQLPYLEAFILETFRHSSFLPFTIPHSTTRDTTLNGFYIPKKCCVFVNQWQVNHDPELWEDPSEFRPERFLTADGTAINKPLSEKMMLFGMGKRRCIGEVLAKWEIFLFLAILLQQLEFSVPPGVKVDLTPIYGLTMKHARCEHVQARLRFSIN
# [11] = Metabolic stability in human liver microsomes assessed as compound remaining after 60 mins; assay type: ADME, Microsome; settings: read-out: Stability
# How it was run: (§3)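 Compound incubated for 1 h with mouse, dog or human liver microsomes. Percent of parent compound remaining was measured.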
# [12] = Metabolic stability in mouse liver microsomes assessed as compound remaining after 60 mins; assay type: ADME, Microsome; settings: read-out: Stability; how it was run: as §3
# [13] = Metabolic stability in dog liver microsomes assessed as compound remaining after 60 mins; assay type: ADME, Canis lupus familiaris, Microsome; settings: read-out: Stability; how it was run: as §3
# Mus musculus [14] = species on record: Mus musculus; assay: Toxicity in ob/ob mouse assessed as effect on body weight; assay type: organism-based; settings: in vivo
# How it was run: (§4)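 ob/ob mice dosed orally and repeatedly in a subchronic study. Blood glucose, serum lipids and body weight were monitored.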
# Mus musculus [15] = assay: Toxicity in C57BL/J mouse assessed as hypoglycemic risk at 150 mg/kg; assay type: organism-based; set-up: dose 150 mg/kg; settings: in vivo
# How it was run: (§5)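 C57BL/J6 mice given oral dosing followed by an oral glucose tolerance test. Plasma glucose was tracked over time and glucose AUC reduction calculated. Several doses were tested, including 50 and 150 mg/kg. Hypoglycemia risk was judged from the glucose profiles.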
# Mus musculus [16] = assay: Increase in oral glucose tolerance in C57BL/J mouse assessed as reduction in glucose area under curve at 50 mg/kg by OGTT; assay type: functional; set-up: scale not given: the % may be the effect or the level left; how it was run: as §5
# Hexokinase-4 [17] = biological target: T1, Hexokinase-4; assay: Induction of human hepatic glucokinase activity at 5 mM glucose concentration; how it was run: as §1
# Mus musculus [18] = species on record: Mus musculus; assay: Toxicity in ob/ob mouse assessed as effect on serum lipid level; assay type: organism-based; settings: in vivo; how it was run: as §4
# Sequence of Cytochrome P450 3A4 (P08684 whole entry): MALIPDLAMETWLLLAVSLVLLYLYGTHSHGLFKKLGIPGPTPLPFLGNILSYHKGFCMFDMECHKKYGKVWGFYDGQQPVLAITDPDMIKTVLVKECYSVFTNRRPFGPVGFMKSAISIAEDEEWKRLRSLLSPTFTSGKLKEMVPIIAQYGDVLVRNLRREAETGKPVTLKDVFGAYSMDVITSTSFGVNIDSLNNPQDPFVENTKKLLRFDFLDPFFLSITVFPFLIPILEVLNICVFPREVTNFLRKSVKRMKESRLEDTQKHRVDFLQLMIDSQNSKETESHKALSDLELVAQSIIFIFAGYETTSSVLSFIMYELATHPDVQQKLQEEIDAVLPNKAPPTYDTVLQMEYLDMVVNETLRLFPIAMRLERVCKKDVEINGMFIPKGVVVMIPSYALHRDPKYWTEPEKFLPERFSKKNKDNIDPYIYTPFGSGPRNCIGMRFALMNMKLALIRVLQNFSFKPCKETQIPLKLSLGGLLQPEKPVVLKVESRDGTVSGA
# Sequence of Cytochrome P450 2C19 (P33261 whole entry): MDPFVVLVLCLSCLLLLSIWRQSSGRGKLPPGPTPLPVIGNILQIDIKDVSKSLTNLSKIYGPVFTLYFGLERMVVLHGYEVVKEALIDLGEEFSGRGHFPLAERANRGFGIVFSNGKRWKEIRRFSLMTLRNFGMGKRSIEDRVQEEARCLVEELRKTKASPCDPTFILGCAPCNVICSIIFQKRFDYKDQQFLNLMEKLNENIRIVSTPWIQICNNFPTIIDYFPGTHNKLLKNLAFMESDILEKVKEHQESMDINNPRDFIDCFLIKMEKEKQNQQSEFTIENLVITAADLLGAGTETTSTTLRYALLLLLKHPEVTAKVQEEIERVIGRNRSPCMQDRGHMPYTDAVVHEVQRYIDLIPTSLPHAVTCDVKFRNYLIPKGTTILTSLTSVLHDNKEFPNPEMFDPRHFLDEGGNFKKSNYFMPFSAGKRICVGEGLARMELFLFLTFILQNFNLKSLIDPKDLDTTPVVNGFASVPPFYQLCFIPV
# Sequence of Cytochrome P450 2D6 (P10635 whole entry): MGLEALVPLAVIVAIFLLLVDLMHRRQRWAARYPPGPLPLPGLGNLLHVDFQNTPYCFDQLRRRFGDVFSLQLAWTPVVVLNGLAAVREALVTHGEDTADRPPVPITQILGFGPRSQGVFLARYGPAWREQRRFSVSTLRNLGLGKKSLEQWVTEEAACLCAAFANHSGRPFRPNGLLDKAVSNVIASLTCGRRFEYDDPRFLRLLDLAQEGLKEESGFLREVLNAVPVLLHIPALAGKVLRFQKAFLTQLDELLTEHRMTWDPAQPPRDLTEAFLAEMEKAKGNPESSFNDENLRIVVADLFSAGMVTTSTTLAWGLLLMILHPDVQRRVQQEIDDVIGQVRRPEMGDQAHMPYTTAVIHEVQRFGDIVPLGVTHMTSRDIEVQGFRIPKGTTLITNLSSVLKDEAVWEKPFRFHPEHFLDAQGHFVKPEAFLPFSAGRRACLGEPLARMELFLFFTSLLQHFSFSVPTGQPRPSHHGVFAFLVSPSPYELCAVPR
# Sequence of Cytochrome P450 2C9 (P11712 whole entry): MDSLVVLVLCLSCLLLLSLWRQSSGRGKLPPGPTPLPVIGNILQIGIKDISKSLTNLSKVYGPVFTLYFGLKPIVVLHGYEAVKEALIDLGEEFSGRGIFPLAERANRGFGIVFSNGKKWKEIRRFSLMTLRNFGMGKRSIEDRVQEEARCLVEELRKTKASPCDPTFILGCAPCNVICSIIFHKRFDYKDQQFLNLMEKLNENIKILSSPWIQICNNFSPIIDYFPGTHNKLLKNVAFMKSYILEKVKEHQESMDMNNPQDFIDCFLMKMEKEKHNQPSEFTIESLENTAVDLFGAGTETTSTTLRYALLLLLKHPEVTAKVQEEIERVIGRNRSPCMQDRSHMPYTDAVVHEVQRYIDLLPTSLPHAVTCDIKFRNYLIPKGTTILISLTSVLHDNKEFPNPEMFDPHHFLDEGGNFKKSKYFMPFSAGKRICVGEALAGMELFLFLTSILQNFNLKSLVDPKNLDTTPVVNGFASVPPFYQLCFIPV
smiles,measurement,setting,value
COC[C@H](C)Oc1cc(/C=C/c2cc(F)ccc2F)cc(C(=O)Nc2ccn(C)n2)c1,EC50,Hexokinase-4 [1],200 nM
COC[C@H](C)Oc1cc(/C=C/c2ccccc2F)cc(C(=O)Nc2ccn(C)n2)c1,EC50,Hexokinase-4 [1],80 nM
COC[C@H](C)Oc1cc(CCc2ccc(F)cc2)cc(C(=O)Nc2ccn(C)n2)c1,EC50,Hexokinase-4 [1],216 nM
CN(C)C(=N)NC(=N)N [METFORMIN],Activity,Mus musculus [2],29.9%
COC[C@H](C)Oc1cc(/C=C/c2cc(F)cc(F)c2F)cc(C(=O)Nc2ccc(C(=O)O)cn2)c1,EC50,Hexokinase-4 [1],778 nM
COC[C@H](C)Oc1cc(CCc2c(F)cccc2F)cc(C(=O)Nc2ccc(C(=O)O)cn2)c1,bioavailability,[3],66%
same,bioavailability,[4],85%
same,half-life,[5],2.6 h
same,half-life,[6],2.6 h
same,Vd,[7],0.33 L/kg
same,Vd,[8],0.49 L/kg
same,clearance,[9],7.17 mL/min/kg
same,clearance,[10],2.5 mL/min/kg
same,inhibition (INH),Cytochrome P450 3A4,Not Active
same,inhibition (INH),Cytochrome P450 2D6,Not Active
same,inhibition (INH),Cytochrome P450 2C19,Not Active
same,inhibition (INH),Cytochrome P450 2C9,Not Active
same,inhibition (INH),Cytochrome P450 1A2,Not Active
same,remaining at 1 h,[11],> 60%
same,remaining at 1 h,[12],> 60%
same,remaining at 1 h,[13],> 60%
same,Activity,Mus musculus [14],Non-toxic
same,Activity,Mus musculus [15],Toxic
same,Activity,Mus musculus [16],29.6%
same,EC50,Hexokinase-4 [17],85 nM
same,EC50,Hexokinase-4 [1],70 nM
same,Activity,Mus musculus [18],Non-toxic
COC[C@H](C)Oc1cc(/C=C/c2ccccc2OC)cc(C(=O)Nc2ccn(C)n2)c1,EC50,Hexokinase-4 [1],115 nM
COC[C@H](C)Oc1cc(CCc2ccc(F)cc2F)cc(C(=O)Nc2ccn(C)n2)c1,EC50,Hexokinase-4 [1],184 nM
COC[C@H](C)Oc1cc(/C=C/c2ccc(F)cc2F)cc(C(=O)Nc2ccn(C)n2)c1,EC50,Hexokinase-4 [1],109 nM
COC[C@H](C)Oc1cc(CCc2cc(F)cc(F)c2F)cc(C(=O)Nc2ccn(C)n2)c1,EC50,Hexokinase-4 [1],855 nM
COC[C@H](C)Oc1cc(CCc2c(F)cccc2F)cc(C(=O)Nc2ccn(C)n2)c1,EC50,Hexokinase-4 [1],131 nM
COC[C@H](C)Oc1cc(/C=C/c2ccc([N+](=O)[O-])cc2)cc(C(=O)Nc2ccc(C(=O)O)cn2)c1,EC50,Hexokinase-4 [1],284 nM
COC[C@H](C)Oc1cc(/C=C/c2cccc(C)n2)cc(C(=O)Nc2ccn(C)n2)c1,EC50,Hexokinase-4 [1],132 nM
COC[C@H](C)Oc1cc(/C=C/c2ccc([N+](=O)[O-])cc2)cc(C(=O)Nc2ccn(C)n2)c1,EC50,Hexokinase-4 [1],852 nM
COC[C@H](C)Oc1cc(Oc2cc(F)cc(F)c2)cc(C(=O)Nc2ccc(C(=O)O)cn2)c1,bioavailability,[4],100%
COC[C@H](C)Oc1cc(/C=C/c2c(F)cccc2F)cc(C(=O)Nc2ccn(C)n2)c1,EC50,Hexokinase-4 [1],161 nM
COC[C@H](C)Oc1cc(/C=C/c2cc(F)cc(F)c2F)cc(C(=O)Nc2ccn(C)n2)c1,EC50,Hexokinase-4 [1],848 nM
COC[C@H](C)Oc1cc(/C=C/c2ccccc2[N+](=O)[O-])cc(C(=O)Nc2ccn(C)n2)c1,EC50,Hexokinase-4 [1],283 nM
COC[C@H](C)Oc1cc(/C=C/c2ccc(F)cc2)cc(C(=O)Nc2ccn(C)n2)c1,EC50,Hexokinase-4 [1],119 nM

# Reference: ChEMBL document CHEMBL2311350, “Discovery of a novel phenylethyl benzamide glucokinase activator for the treatment of type 2 diabetes mellitus” (Bioorg Med Chem Lett, 2013)
